Data on one molecule can be found in ChEMBL document CHEMBL1124260, “Synthesis and antitumor activity of quaternary ellipticine glycosides, a series of novel and highly active antitumor agents” (1988).

Where only a bound is given, the exact number is not on record here.

In test [1] the test system is Mus musculus. Briefly: Inhibition of sc implanted syngeneic colon 38 carcinoma by ip administration at 2.5 mg/kg on 1, 3, 5, 7, 9 days measured as inhibition ratio. It is filed as functional. Conditions: route subcutaneous. Put shortly:
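Tumor homogenate (70 mg) implanted into the axillary region of female BDF1 mice. Drug dissolved in 0.9% NaCl and diluted with saline just before use, then given ip on days 1, 3, 5, 7 and 9. Tumor length and width were measured by caliper on day 20 after inoculation and converted to estimated weight. Result reported as treated vs control tumor weight, T/C %.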

Test [2] has as its system Mus musculus. Briefly: Number of survivors out of 6 ip implanted P388 leukemia in mouse after ip administration of 2.5 mg/kg after 80 days. As to conditions: route intraperitoneal. It is filed as functional. Put shortly: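 P388 leukemia, 10^6 ascitic cells implanted ip in female BDF1 mice. Drug in saline given ip for 5 consecutive days from 24 h after transplant. Groups of six per dose level. Survivors/total recorded at the 80-day end of observation; ILS % from treated/control mean survival time.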

In test [3] the test system is Mus musculus. The test is described as follows: Antitumor activity against ip implanted P388 leukemia in mouse after ip administration of 2.5 mg/kg for 5 days expressed as increase in mean life span. It is filed as functional. As to conditions: 120 h, route intraperitoneal. Put shortly:
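Saline-dissolved drug was given ip daily for 5 consecutive days, beginning 24 h post-transplant. ILS % was calculated from treated vs control mean survival time over an 80-day observation period.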

Test [4] deals with Mus musculus. The test is described as follows: Antitumor activity against ip implanted L1210 leukemia in mouse after ip administration of 2.5 mg/kg for 5 days expressed as increase in mean life span. It is filed as functional. As to conditions: 120 h, route intraperitoneal. Put shortly:
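Drug was dissolved in 0.9% NaCl, diluted just before use and given ip once daily for 5 consecutive days, starting 24 h after transplant. ILS % = mean survival time of treated vs control mice, observed for 80 days.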

Test [5] has as its system Mus musculus. Briefly: Effect on ip implanted syngeneic B16 melanoma by ip administration for 9 days at 2.5 mg/kg was measured as increase in mean life span. Conditions: 216 h.
Test [6] deals with Mus musculus. Briefly: Antitumor activity against ip implanted L1210 leukemia in mouse after iv administration of 2.5 mg/kg for 5 days expressed as increase in mean life span. As to conditions: 120 h.
For test [7], the system named is Mus musculus. Briefly: Antitumor activity against ip implanted P388 leukemia in mouse after iv administration of 2.5 mg/kg for 5 days expressed as increase in mean life span. Conditions: 120 h.

As to `COc1cccc2c1C(=O)c1c(O)c3c(c(O)c1C2=O)C[C@@](O)(C(=O)CO)C[C@@H]3O[C@H]1C[C@H](N)[C@H](O)[C@H](C)O1` [DOXORUBICIN], in the test with Mus musculus [1], the T/C is given as 31%. This molecule displayed a Cures in the test on Mus musculus [2] of 5. In addition, the increase in life span (ILS) at 2.5 mg/kg in the test on Mus musculus [3] is more than 675%; in the test on Mus musculus [4], 90%; in the test with Mus musculus [5], more than 257%; with Mus musculus [6] it was 30%; with Mus musculus [7] it was 65%.

The term T/C denotes the ratio of treated to control. What is called ILS is how much longer treated animals lived than controls.
